The text below walks through data of ChEMBL document CHEMBL4513216, “Probing the Open Global Health Chemical Diversity Library for Multistage-Active Starting Points for Next-Generation Antimalarials” (ACS Infect Dis, 2020).

The data set in a line: Toxicity liver stage against HepG2, at 10uM. Also on record: test concentration 10 uM, cell line HepG2-A16-CD81EGFP. The class given is cell-based. The note with it: human, HepG2-A16-CD81EGFP cells; read-out: INHIBITION
An outline of the steps:
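Uninfected HepG2-A16-CD81EGFP cells, 3 × 10^3 per well, 1536-well, plated on prespotted compound at 10 μM final, parasite-free screening media added to match infected plates; puromycin 10 μM positive, DMSO 0.5% negative; run in parallel with 48 h PbLuc assay at 37 °C, 5% CO2; viability by CellTiter-Glo luminescence, normalized to controls.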
On to `OCCN(Cc1nc(-c2ccc3c(c2)OCO3)no1)Cc1cccs1`, for which the cytotoxicity at 10 µM is -0.191%.

On to `CCN(CC)[C@H]1C[C@@H](Cc2cc(CO)on2)C1(C)C`, for which the cytotoxicity at 10 µM came to 9.12%.

As to `COCCN1CCN(C(=O)C[C@@H]2C[C@@H](C(C)C)[C@H](CC#N)C=C2C)CC1`, the cytotoxicity at 10 µM stood at 0.788%.

As for `O=C(Nc1cccnc1-n1cc(Br)cn1)C1CCCC1`, the cytotoxicity at 10 µM was -33.1%.

Regarding `O=C(N[C@]12CC1CN(C(=O)c1ccco1)C2)c1ccoc1` (some centres not stated), the cytotoxicity at 10 µM is -1.48%.

Regarding `Cc1ccsc1C(=O)NCC1COCc2c(C)nnn2C1` (configuration not stated), the cytotoxicity at 10 µM was -3.51%.

On to `CN1CCN(Cc2cn3c(n2)CN(C(=O)c2ccco2)CC3)CC1`, for which the cytotoxicity at 10 µM is -4%.

`CCOC(=O)C1CCN(C(=O)c2cc(Br)ccc2-n2cnnn2)CC1`: the cytotoxicity at 10 µM is -2.41%.

On to `O=C(c1cccs1)N1CC[C@H](O)[C@@H]1Cc1ccccc1`, for which the cytotoxicity at 10 µM was -5.99%.

Turning to `CCC(=O)c1ccccc1NN1c2ccccc2C(=O)C1(C)OC` (configuration not stated), the cytotoxicity at 10 µM was 8.57%.

Consider `CCc1cc(=O)n(CC(=O)N2CCC(C)CC2)c(-c2cccc(F)c2)n1`, for which the cytotoxicity at 10 µM amounted to 7.63%.

In the case of `Cc1c(NC(=O)c2ccc(Br)cc2)c(C(=O)N(C)C)nn1C`, the cytotoxicity at 10 µM amounted to 3.65%.

Consider `COCC(=O)N1CCCCC1c1nc(N(C)C)ncc1-c1cc(C)no1` (configuration not stated), for which the cytotoxicity at 10 µM worked out at 5.93%.

With `c1cc(CN2CCCC(c3ccnc4nccn34)C2)ccn1` (configuration not stated), the cytotoxicity at 10 µM was -3.29%.

With `COCCC(=O)N1C[C@@H](c2ccc(F)c(F)c2)[C@@]2(CCCC(=O)N2)C1`, the cytotoxicity at 10 µM is -9.06%.

For `Cc1nc(C2CCN(C(=O)c3cscn3)CC2)c2sccn12`, the cytotoxicity at 10 µM is -5.16%.

As to `NCc1cn(-c2ccccc2C(=O)NCc2ccccc2Cl)cn1`, the cytotoxicity at 10 µM is -9.94%.

For `COCc1cc(O)nc(C2CCCN(Cc3cccc(Cl)c3Cl)C2)n1` (configuration not stated), the cytotoxicity at 10 µM is -7.47%.

For the molecule `CC(O)CN1CCC(CN(C)Cc2cc(F)cc3cccnc23)CC1` (configuration not stated), the cytotoxicity at 10 µM was -1.26%.

Consider `CN(CC(=O)N1CCCC1)C(=O)c1ccccc1F`, for which the cytotoxicity at 10 µM stood at 11.7%.

On to `Cc1cc(CN(C)C(=O)C(c2ccccc2)N2CCSCC2)no1` (configuration not stated), for which the cytotoxicity at 10 µM is -1.49%.

For the molecule `COc1ccc2c(c1)CCCC2CC(=O)NCC(C)(C)C(=O)O` (configuration not stated), the cytotoxicity at 10 µM was -1.2%.

Regarding `COc1cc2c(nn1)CCN(Cc1noc(CC(C)C)n1)C2`, the cytotoxicity at 10 µM was -1.02%.

Consider `COCCOc1ncccc1C(=O)N(C)c1ccc(OC)c(OC)c1`, for which the cytotoxicity at 10 µM is -46.7%.

Turning to `N#Cc1cn(CCN2CCc3ccccc3C2)c(=O)[nH]c1=O`, the cytotoxicity at 10 µM was 4.47%.

For the molecule `CNC(=O)C(NC(C)=O)c1ccc(F)c(F)c1` (configuration not stated), the cytotoxicity at 10 µM is -6.1%.

Take `CN(C)CCn1c(=O)oc2ccc(NC(=O)N3CCCCCC3)cc21`: the cytotoxicity at 10 µM was -3.59%.

On to `CN(Cc1cnn(C)c1)Cc1nc(Cc2cccc(Cl)c2)no1`, for which the cytotoxicity at 10 µM worked out at 6.53%.

Turning to `COCCN1CCC(NC(=O)Cn2cc(C)c3ccccc32)CC1`, the cytotoxicity at 10 µM was -0.869%.

On to `Cc1nn(C)c(Oc2ccccc2)c1CNC1CCOc2ccccc21` (configuration not stated), for which the cytotoxicity at 10 µM was 4.88%.

With `Cc1ccc(-c2ccc(C(=O)NCC(N)=O)c(F)c2)cc1`, the cytotoxicity at 10 µM was -0.758%.

For the molecule `COCCCNC(=O)Nc1cccc2c1CCN(S(C)(=O)=O)C2`, the cytotoxicity at 10 µM came to 2.87%.

Turning to `CC(CNC(=O)Nc1ccc(F)cc1-n1cccc1)N1CCOCC1` (configuration not stated), the cytotoxicity at 10 µM is -8.71%.

As for `CCc1nncn1CCNC(=O)N1CCCC(Cc2nccn2C)C1` (configuration not stated), the cytotoxicity at 10 µM was found to be 0.548%.

With `Cc1cc(C)c(CNC(=O)NCC2COc3ccccc3C2)c(=O)[nH]1` (configuration not stated), the cytotoxicity at 10 µM is 8.51%.

Turning to `CC(C)c1noc(CN2CCOCC2C)n1` (configuration not stated), the cytotoxicity at 10 µM is 3.95%.

On to `COc1cccc(COc2nc(C(C)C)no2)c1`, for which the cytotoxicity at 10 µM is -42.4%.

With `COc1ccccc1CN(Cc1nc(C)no1)C1CC1`, the cytotoxicity at 10 µM was 2.77%.

In the case of `Cc1noc(C)c1CN1CCCC1c1nnc2ccccn12` (configuration not stated), the cytotoxicity at 10 µM was -1.73%.

For `CCNC(=O)N1CCc2ccc(NC(=O)C(C)c3ccsc3)cc21` (configuration not stated), the cytotoxicity at 10 µM was -3.41%.

As for `O=S(=O)(N1CCCC1)N(Cc1ccccc1)CC1CCCO1` (configuration not stated), the cytotoxicity at 10 µM is -0.966%.

For the molecule `Cc1ccccc1C1(CNc2nnc(C)c(C)c2C#N)CCOCC1`, the cytotoxicity at 10 µM was -2.1%.

With `O=C(c1ccncn1)N1C[C@@H]2CN(Cc3cccnc3)CCO[C@@H]2C1`, the cytotoxicity at 10 µM was 7.61%.

Regarding `Cc1cccc(N2CCC3(CCCN(C(=O)Cc4cccnc4)C3)C2)n1` (configuration not stated), the cytotoxicity at 10 µM came out at 0.824%.

As to `CCn1c(CC2CCN(C(=O)c3cc(C(C)C)nn3C)CC2)n[nH]c1=O`, the cytotoxicity at 10 µM is -58.5%.

Regarding `COCCCC1CCN([C@@H]2c3ccccc3C3(CCNCC3)[C@H]2O)CC1`, the cytotoxicity at 10 µM is -4.67%.

As to `COc1ccccc1N1CCN(C(=O)CSC(C)C)C(C)C1` (configuration not stated), the cytotoxicity at 10 µM is -3.97%.

`Cn1ccnc1-c1cn(CCCc2csc(N)n2)nn1`: the cytotoxicity at 10 µM worked out at 0.963%.

Take `CCN(CC)CCn1cnc(-c2ccccc2)c1-c1cnn(CC)c1`: the cytotoxicity at 10 µM is 3.37%.

As to `c1cc2c(cc1Cn1cc(C3CCOC3)nn1)OCO2` (configuration not stated), the cytotoxicity at 10 µM stood at 3.86%.

Turning to `CCCc1cnc(C)nc1N1CCC(Cn2cc(C(C)O)nn2)CC1` (configuration not stated), the cytotoxicity at 10 µM came out at 1.92%.

Regarding `Cc1cc(C)c2nc(CN3CCC(N4CCOC4=O)CC3)cc(O)c2c1`, the cytotoxicity at 10 µM is -0.213%.

As to `CCOCC1CCN(C(=O)C(c2cccc(F)c2)N(C)C)CC1` (configuration not stated), the cytotoxicity at 10 µM is -4.57%.

In the case of `N#Cc1cccc(N2CCC(CO)(CCOc3ccccc3)CC2)n1`, the cytotoxicity at 10 µM is -42.8%.

Take `O=C(N[C@@H]1CCN(c2ncc(Cl)cc2Cl)C[C@H]1O)c1cnccn1`: the cytotoxicity at 10 µM is -8.92%.

As for `CCOC(=O)CC1CCCCN1C(=O)c1cc(C)on1` (configuration not stated), the cytotoxicity at 10 µM worked out at 5.53%.

With `COCCCN1CC2(CCCN(CCn3cc(Cl)cn3)C2)CCC1=O` (configuration not stated), the cytotoxicity at 10 µM came out at 5.97%.

As to `CN(Cc1ccsc1)C(=O)CN1CCCC(Cn2cncn2)C1` (configuration not stated), the cytotoxicity at 10 µM was -11.3%.

Take `Cc1csc(C2CCCCN2C(=O)c2cc(C)n(C)n2)n1` (configuration not stated): the cytotoxicity at 10 µM was -17.9%.

On to `Cc1ccc(-c2cc(CNC(=O)N3CCC(N(C)C)CC3)on2)cc1`, for which the cytotoxicity at 10 µM is -10.8%.

With `Cc1cc(NC(=O)CNC2CCc3ncnn3C2)no1` (configuration not stated), the cytotoxicity at 10 µM was -6.73%.

On to `Nc1cc2c(nn1)CCN(C(=O)C1CCc3ccccc31)C2` (configuration not stated), for which the cytotoxicity at 10 µM is -6.58%.

Take `Cc1cnn(CCNCC(O)COc2ccc3ccccc3c2)c1` (configuration not stated): the cytotoxicity at 10 µM was -6.31%.

Turning to `Cc1cnn(CCC(=O)N2CCCN(c3nc(C)cs3)CC2)c1`, the cytotoxicity at 10 µM was -4.05%.

For `COc1ccc(OC)c(C(O)CNC(=O)Nc2cccnc2OC)c1` (configuration not stated), the cytotoxicity at 10 µM is -22.4%.

With `CCc1nc(CN(C(C)=O)C2CCN(CC3CCOCC3)C2)no1` (configuration not stated), the cytotoxicity at 10 µM is -3.84%.

For the molecule `Cc1nc(C)n(CC2CCCN2CCOc2ccccc2C#N)n1` (configuration not stated), the cytotoxicity at 10 µM is -4.17%.

Regarding `Cn1cc(CC(=O)N2CCCC(n3cncn3)C2)cn1` (configuration not stated), the cytotoxicity at 10 µM was -3.54%.

On to `O=C(NCc1ccccc1-n1cccn1)N1CCC(N2CCCC2)C1` (configuration not stated), for which the cytotoxicity at 10 µM is -0.554%.

With `Cc1nn(-c2ccccc2)nc1C(=O)N1CCCC(n2cccn2)C1` (configuration not stated), the cytotoxicity at 10 µM is -9.53%.

With `CC(Cn1ccnc1)NC(=O)NCc1cccnc1OC1CCCC1` (configuration not stated), the cytotoxicity at 10 µM was -13.3%.

Turning to `CCc1nc(C2CCCN2C(=O)c2cc(Cl)c[nH]2)no1` (configuration not stated), the cytotoxicity at 10 µM is -12.2%.

Take `O=C(Nc1ccccc1)N1CCN(Cc2noc(C3CC3)n2)CC1`: the cytotoxicity at 10 µM was determined as 2.82%.

As to `N#Cc1cnn(-c2ccc(C(=O)N(C3CCCCC3)C3CC3)cc2)c1N`, the cytotoxicity at 10 µM was -2.54%.

For `COc1ccc(Cl)cc1CC(=O)N1CCN(CC(C)O)CC1` (configuration not stated), the cytotoxicity at 10 µM is -17.1%.

In the case of `O=C(COCc1ccccc1Cl)N1CCCC(n2ccnc2)C1` (configuration not stated), the cytotoxicity at 10 µM was -25.1%.

`O=C(c1sccc1C1CC1)N1CCN(Cc2cscn2)CC1`: the cytotoxicity at 10 µM was found to be 1.97%.

For `Cc1nc(CN(C)C2CCN(Cc3cccc(F)c3)C2)no1` (configuration not stated), the cytotoxicity at 10 µM was -15%.

`Cc1nnc(NC(=O)CN2CCOC(Cn3cccn3)C2)s1` (configuration not stated): the cytotoxicity at 10 µM is -7.44%.

Turning to `Cc1nc2ccccc2nc1CN1CCCCC1Cn1cccn1` (configuration not stated), the cytotoxicity at 10 µM amounted to 3.94%.

Take `CC(C)S(=O)(=O)C(C)C(=O)NCc1cccc(N2CCCCC2=O)c1` (configuration not stated): the cytotoxicity at 10 µM was -7.91%.

`C[C@H]1CN2C[C@H](O)CC2CN1Cc1ccc2nccnc2c1` (some centres not stated): the cytotoxicity at 10 µM was -1.23%.

For the molecule `Cc1cc(Nc2ccccn2)nc(C2CCCN(CCO)C2)n1` (configuration not stated), the cytotoxicity at 10 µM was found to be 1.26%.

Regarding `Cn1cc(N2C(=O)CC[C@@H]3[C@H]2CCN3CCc2ccccc2)cn1`, the cytotoxicity at 10 µM was determined as 15.6%.

Consider `O=C(N1CCCO1)[C@@]12CCO[C@@H]1CCN(Cc1cccnc1)C2`, for which the cytotoxicity at 10 µM was -4.26%.

For `c1cncc(CN2CCC3(COCCN(C4CCOCC4)C3)C2)c1` (configuration not stated), the cytotoxicity at 10 µM is 1.46%.

For `COCCn1cc2c(n1)C(CNCc1cccc(OC)c1)OCC2` (configuration not stated), the cytotoxicity at 10 µM is -4.52%.

As for `CCN1CCN(C)C2(CCN(Cc3ccsc3)CC2)C1=O`, the cytotoxicity at 10 µM stood at 0.317%.

`CN(C)c1ncc2c(c1C(=O)O)CCN(Cc1ccco1)C2`: the cytotoxicity at 10 µM stood at 3.57%.

`CCOC1COC2(CCN(Cc3ccc(C)cc3)CC2)C1` (configuration not stated): the cytotoxicity at 10 µM was -8.28%.

Regarding `COc1cc(CNCCn2ccnc2)cc2c1OCO2`, the cytotoxicity at 10 µM stood at 5.17%.

Take `CN(C)C(=O)N1CCN(Cc2cnn(C)c2)CC2(CNC(=O)C2)C1` (configuration not stated): the cytotoxicity at 10 µM stood at 1.21%.

Consider `Cc1ccc(C(=O)N2CCn3cc(CN4CCCCC4)nc3C2)o1`, for which the cytotoxicity at 10 µM is 4.75%.

Consider `CCCC(=O)NC1CCc2c(ccc(=O)n2Cc2csc(C)n2)C1` (configuration not stated), for which the cytotoxicity at 10 µM was found to be 3.79%.

With `O=C1C[C@@H]2CC[C@H](CN1)N2C(=O)CCc1ccc2c(c1)OCO2`, the cytotoxicity at 10 µM is -5%.

As for `Cc1cnc(N2C[C@@H]3C[C@H](C(=O)N(C)C)[C@H](C2)O3)nc1`, the cytotoxicity at 10 µM is -2.47%.

`COc1ccc(CN2C[C@@H]3C(CC(=O)N4CCCC4)[C@@H]3C2)cc1` (some centres not stated): the cytotoxicity at 10 µM was -13.8%.
